{"source": "ChEMBL document CHEMBL1122914", "about": "“Synthesis and biological activity of pentapeptide analogues of the potent angiotensin converting enzyme inhibitor 5(S)-benzamido-4-oxo-6-phenylhexanoyl-L-proline” (J Med Chem, 1985)", "assay_type_in_all_cases": "functional", "key": {"[1]": {"assay": "Percent recovery of compound in rats over 24 hr when administered orally at a dose of 4.3 mg, 4.09(uCi); and activity calculated from bile of rats at time (5-6 h)", "in_short": "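Adult male Sprague-Dawley rats were fasted overnight, with chow and water otherwise ad libitum. The tritiated proline-4-labelled analogue was given orally in dilute NaHCO3. Bile was collected at timed intervals and urine over 24 h. Aliquots were counted by liquid scintillation, with quench correction by automatic external standardization and a quench curve. Recovery was expressed as percent of the dosed radioactivity.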"}, "[2]": {"test_system": "Rattus norvegicus", "assay": "Compound was evaluated for its base line value in hypertensive rats by peroral administration at a dose of 6.4 mg/kg", "conditions": "route oral", "in_short": "(§1)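 One-clip/two-kidney renal hypertension was induced with a silver clip on the left renal artery, leaving the other kidney intact. Several weeks later, rats were cannulated and those with mean pressure above 160 mmHg were used. Four conscious rats per compound received an oral dose in 0.25% methylcellulose (5 mL/kg), and two received vehicle only. Mean aortic pressure was read before dosing, hourly for 8 h, and at 24 h.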"}, "[3]": {"test_system": "Rattus norvegicus", "assay": "Compound was evaluated for change in blood pressure value in hypertensive rats by peroral administration at a dose of 6.4 mg/kg at 8 hr", "conditions": "route oral", "in_short": "as §1"}, "[4]": {"test_system": "Rattus norvegicus", "assay": "Compound was evaluated for maximum effect in hypertensive rats by peroral administration at a dose of 6.4 mg/kg", "conditions": "route oral", "in_short": "as §1"}, "[5]": {"test_system": "Rattus norvegicus", "assay": "Compound was evaluated for itschange in blood pressure value on hypertensive rats by peroral administration at a dose of 3.0 mg/kgat 4 hr", "conditions": "dose 3 mg/kg; route oral", "in_short": "as §1"}, "[6]": {"test_system": "Rattus norvegicus", "assay": "Compound was evaluated for its base line value on hypertensive rats by peroral administration at a dose of 3.0 mg/kg", "conditions": "route oral"}, "[7]": {"test_system": "Rattus norvegicus", "assay": "Compound was evaluated for its maximum effect value on hypertensive rats by peroral administration at a dose of 3.0 mg/kg", "conditions": "route oral"}, "[8]": {"test_system": "Rattus norvegicus", "assay": "Compound was evaluated for its base line value on hypertensive rats by peroral administration at a dose of 30 mg/kg", "conditions": "route oral"}, "[9]": {"test_system": "Rattus norvegicus", "assay": "Compound was evaluated for itschange in blood pressure value on hypertensive rats by peroral administration at a dose of 30 mg/kg at 8 hr", "conditions": "route oral"}, "[10]": {"test_system": "Rattus norvegicus", "assay": "Compound was evaluated for its maximum effect value on hypertensive rats by peroral administration at a dose of 30 mg/kg", "conditions": "route oral"}, "[11]": {"test_system": "Rattus norvegicus", "assay": "Compound was evaluated for change in blood pressure in hypertensive rats by peroral administration at a dose of 3.0 mg/kg at 1 hr", "conditions": "route oral"}, "[12]": {"test_system": "Rattus norvegicus", "assay": "Compound was evaluated for maximum effect in hypertensive rats by peroral administration at a dose of 3.0 mg/kg", "conditions": "route oral"}}, "data": [{"smiles": "[3H]C1CC(C(=O)O)N(C(=O)CCC(=O)C(Cc2ccccc2)NC(=O)C(CCCCN)NC(=O)C2CCC2)C1", "note": "(configuration not stated)", "values": [{"measurement": "Recovered radioactivity", "setting": "[1]", "value": 1.42, "unit": "%"}]}, {"smiles": "CC(CC(=O)C(Cc1ccccc1)NC(=O)C(CCCCN)NC(=O)C1CCC1)C(=O)N1CCCC1C(=O)O.O=C(O)C(F)(F)F", "note": "(configuration not stated)", "values": [{"measurement": "Mean aortic blood pressure", "setting": "[2]", "value": 186, "unit": "mmHg"}, {"measurement": "Mean aortic blood pressure", "setting": "[3]", "value": -5, "unit": "mmHg"}, {"measurement": "Mean aortic blood pressure", "setting": "[4]", "value": 181, "unit": "mmHg"}]}, {"smiles": "NCCCCC(NC(=O)C1CCC1)C(=O)NC(Cc1ccccc1)C(=O)CCC(=O)N1CCCC1C(=O)O.O=C(O)C(F)(F)F", "note": "(configuration not stated)", "values": [{"measurement": "Mean aortic blood pressure", "setting": "[5]", "value": -22, "unit": "mmHg"}, {"measurement": "Mean aortic blood pressure", "setting": "[6]", "value": 195, "unit": "mmHg"}, {"measurement": "Mean aortic blood pressure", "setting": "[7]", "value": 173, "unit": "mmHg"}]}, {"smiles": "O=C(N[C@@H](Cc1ccccc1)C(=O)CCC(=O)N1CCC[C@H]1C(=O)O)c1ccccc1", "values": [{"measurement": "Mean aortic blood pressure", "setting": "[8]", "value": 190, "unit": "mmHg"}, {"measurement": "Mean aortic blood pressure", "setting": "[9]", "value": -12, "unit": "mmHg"}, {"measurement": "Mean aortic blood pressure", "setting": "[10]", "value": 178, "unit": "mmHg"}]}, {"smiles": "C[C@H](CS)C(=O)N1CCC[C@H]1C(=O)O", "note": "[CAPTOPRIL]", "values": [{"measurement": "Mean aortic blood pressure", "setting": "[11]", "value": -93, "unit": "mmHg"}, {"measurement": "Mean aortic blood pressure", "setting": "[12]", "value": 99, "unit": "mmHg"}]}]}
